# Measured values as given in PubChem BioAssay AID651952 (The Scripps Research Institute Molecular Screening Center, 2012).
# The campaign covered roughly 2,400 compounds. About 940 (39%) were called active. Only a sample is shown. Unmarked numbers belong to inactive results.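 Rule for the calls: active = inhibition above the plate's mean compound inhibition plus 3 SD, computed per plate (cut at about 22% in these data); inactive = the rest.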
# Assay: inhibition of ATP-evoked calcium response in CHO-Ga16 cells, counter-screen for TAAR1 agonist project, cell-based, fluorescence (AID 651952);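 note: 0% = EC80 ATP with DMSO and 100% = DMSO wells without ATP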
# Conditions: CHO-Ga16 ATP-induced calcium, Fluo-8 fluorescence; at 3 µM; hits give high values
# Procedure, shortened: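 Test system: parental CHO cells stably overexpressing Gα16, lacking hTAAR1; Timing: 17–24 h seeding, dye 75 min 37 °C, 30 min RT; Signal: Fluo-8 calcium dye fluorescence, excitation 470–495 nm, emission 515–575 nm; Controls: DMSO-only and ATP-stimulated wells; Read-out: % inhibition of ATP-evoked calcium signal.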
row,SMILES,inhibition
1,Fc1ccc(NC(=S)N2CCc3[nH]c4ccccc4c3C2)cc1,22.9% (active)
2,Nc1nonc1-n1nnc(C(=O)N/N=C/c2ccc(Cl)cc2)c1-c1ccc2c(c1)OCO2,-0.91%
3,c1ccc(CCN2CN=C(Nc3nc4ccccc4o3)NC2)cc1,-0.52%
4,CCCCc1c(-c2ccc(Cl)cc2)ncn1CCc1ccccc1OC,28% (active)
5,O=[N+]([O-])c1cc(S(=O)(=O)NCCc2ccccn2)ccc1Cl,0.96%
6,Cc1ccc(Sc2cc(N3CCOCC3)nc(-c3ccccc3)n2)cc1,-8.38%
7,O=C(CCCN=C1NS(=O)(=O)c2ccccc21)OCC(=O)c1ccc(F)c(F)c1,26.1% (active)
8,Cc1onc(-c2ccccc2)c1C(=O)NNC(=S)NC(=O)c1ccc(F)cc1,50.7% (active)
9,COc1cccc(N(CC(=O)N2CCc3ccccc3C2)S(C)(=O)=O)c1,12.7%
10,CCCn1c(O)c(CN2CCCC(C)C2)c(C)c(C#N)c1=O (stereo not drawn),11.4%
11,Cc1ccccc1NC(=S)NC(=O)Cc1ccc(Cl)cc1,44.5% (active)
12,CC(=O)Nc1ccccc1Sc1ccc2c3c(cccc13)C(=O)N(c1ccc(C)cc1)C2=O,2.83%
13,O=C(Nc1ccccc1)Nc1nnc(COc2ccccc2F)s1,27.2% (active)
14,CCCCc1c(-c2ccc(Br)cc2)ncn1CCc1ccccc1OC,23.5% (active)
15,CCCCC(=O)NNC(=S)NC(=O)C(c1ccccc1)c1ccccc1,91% (active)
16,Nc1nnn(CC(=O)N/N=C/c2ccccc2)n1,0.58%
17,O=C(Cc1ccc(Cl)cc1)NC(=S)Nc1ccccc1O,92.6% (active)
18,CC(NC(=O)c1cc(-c2ccccc2)on1)c1ccccc1 (stereo not drawn),17.1%
19,COc1ccc(C(=O)NC(=S)NNC(=O)c2c(-c3ccccc3)noc2C)cc1,14.4%
20,CN(C)CCCN(C(=O)c1ccc(S(=O)(=O)N2CCCCCC2)cc1)c1nc2ccc(Br)cc2s1,43% (active)
21,COc1ccc(CC(N)c2csc(NC(=O)Cc3ccccc3)n2)cc1 (stereo not drawn),20.4%
22,CN(C)CCCN(C(=O)c1ccc(S(=O)(=O)N2CCCc3ccccc32)cc1)c1nc2ccc(F)cc2s1,43.4% (active)
23,CCC(c1nnnn1Cc1ccco1)N(CCc1ccccc1)Cc1cc2cccc(C)c2[nH]c1=O (stereo not drawn),13.9%
24,CCCCCc1c(Cc2ccccc2)ncn1CCc1ccccc1OC,30.6% (active)

row,SMILES,inhibition
1,COc1cccc(-c2cnc(OC(C)(C)C)nc2OC(C)(C)C)c1,4.69%
2,Nc1cccc2c1C(=O)N(Cc1nnc(-c3ccccc3Br)o1)C2=O,7.55%
3,O=C(NNC(=S)NC(=O)c1cn(-c2ccccc2)nc1-c1ccccc1)c1ccncc1,57.6% (active)
4,C[C@H](NC(=O)c1ccccc1)C(=O)OCC(=O)c1c[nH]c2ccccc12,-1.32%
5,O=C(O)C1C2C=CC(O2)C1C(=O)NCCc1cccc(Cl)c1 (stereo not drawn),7.32%
6,Oc1ccc2ccc3cccc[n+]3c2c1,33.9% (active)
7,O=C1CCCC(O)=C1C=NCCc1ccccc1,1.71%
8,NC(=O)C1=C[C@H](c2csc3ccccc23)C[C@H](OCc2ccc(CO)cc2)O1,36.5% (active)
9,COc1cc(OC)c(-n2cc(-c3ccc(Cl)cc3)[nH]c2=O)cc1Cl,47.5% (active)
10,O=C(Nc1ccc(Cl)cc1)N1CCc2[nH]c3ccccc3c2C1,14.7%
11,O=C1C=C(c2ccc(Cl)cc2)C(=O)N1Nc1ccccc1,79.5% (active)
12,O=C(c1noc2c1CCCC2)N1CCc2ccccc2C1,2.82%
13,S=C(NCCc1ccccc1)N1CCn2cccc2C1c1ccncc1 (stereo not drawn),21.8% (active)
14,COc1ccc(OC)c(NC(=S)N2CCc3ccccc3C2)c1,5.63%
15,c1ccc(C2CNCc3c2ccc2ccccc32)cc1 (stereo not drawn),33.8% (active)
16,Cc1cc(=O)oc2c(C)c(OCC(=O)NCCN3CCOCC3)ccc12,7.14%
17,O=C(NCCc1ccccc1)/C(=C\c1ccc([N+](=O)[O-])cc1)NC(=O)c1ccccc1,9.72%
18,NC(Cc1ccccc1)c1csc(Nc2cc(Oc3ccccc3)ncn2)n1 (stereo not drawn),34.3% (active)
19,CC(Oc1ccc(Cl)cc1)C(=O)OCC(=O)Nc1ncc(Cl)cc1Cl (stereo not drawn),12.8%
20,O=c1cnnc(Nc2ccccc2)[nH]1,7.9%
21,O=C(NCCc1ccccc1)C(=O)NCC1OCCN1S(=O)(=O)c1cccs1 (stereo not drawn),10.6%
22,CCc1ccc(-c2nn(-c3ccccc3)cc2CSC(=N)N)cc1,21.2%
23,O=C(O)C1CC=CCC1C(=O)NCCc1ccccc1 (stereo not drawn),3.62%
24,CCCCCc1c(-c2cccc(Br)c2)ncn1CCc1ccccc1OC,25.3% (active)
